Experiment: Toxicity liver stage against HepG2, at 10uM
Assay type: cell-based
Design: test concentration 10 uM, cell line HepG2-A16-CD81EGFP
Conditions: human, HepG2-A16-CD81EGFP cells; read-out: INHIBITION
Outline: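 Uninfected HepG2-A16-CD81EGFP cells, 3 × 10^3 per well, 1536-well, plated on prespotted compound at 10 μM final, parasite-free screening media added to match infected plates; puromycin 10 μM positive, DMSO 0.5% negative; run in parallel with 48 h PbLuc assay at 37 °C, 5% CO2; viability by CellTiter-Glo luminescence, normalized to controls.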

SMILES | cytotoxicity at 10 µM [%]
O=C(NCCCN1CCOCC1)c1ccc(Cl)cc1Cl | -3.64
CCCN1CCC(NC(=O)Nc2ccc(OC)c(OC)c2)CC1 | -13.4
Cn1cnc2nc3n(c2c1=O)CCC3 | -0.409
CC(=O)NC[C@@H]1C=C(C)[C@H](CC(=O)NCCN(C)C)C[C@H]1C(C)C | 0.939
CCSc1ncccc1C(=O)NCc1ccc(N(C)C)cc1 | 4.36
CC(=O)N1N=C(c2cccs2)OC1C(=O)Nc1ccccc1 (centres undefined) | -5.58
CCc1c(O)nc(SCC(=O)c2ccccc2)n(-c2ccccc2)c1=O | 3.19
NC(=O)Cn1c(CO)cnc1SCc1ccccc1Cl | 0.252
COc1ccc(CNC(=O)NCC(O)(c2cccs2)C2CC2)cc1 (centres undefined) | 0.227
Cc1noc(CNC(=O)CN(C)c2nc3ccccc3s2)n1 | -2.43
O=C(C1CCC1)N1CCO[C@@H]2CNC[C@@H]21 | 1.44
CC(C)C(=O)N1CCN(S(C)(=O)=O)CC2(CC(=O)N(C)C2)C1 (centres undefined) | 8.91
CC1c2ncc(Cn3cncn3)n2CCN1C(=O)[C@H]1CCCO1 (some centres undefined) | -4.12
CN(C)CCNC(=O)c1cc2c(s1)CCN2S(C)(=O)=O | 0.705
O=S(=O)(NC1=NCN(CCc2ccccc2)CN1)c1ccc(F)cc1 | 3.47
Cc1ccc2nnc(C(=O)NCC3CCCC3)nc2c1 | 6.47
COc1cc(CCC(=O)N2CCC(c3cc4nccnc4[nH]3)CC2)on1 | 3.67
CC(C)N1CCCC(Cc2nccnc2Cl)C1 (centres undefined) | -3.22
CC[C@@H](Cn1ncc2ccccc2c1=O)NC(=O)c1cnccn1 | 6.4
O=C(Cc1cccnc1)N1CC(Cc2nccc3cc[nH]c23)C1 | 4.87
CCC(CC)N1CCC(c2[nH]ncc2S(C)(=O)=O)C1 (centres undefined) | -3.51
Cc1cccc(N2CCCC2c2nc(C)ncc2CN(C)C)n1 (centres undefined) | -2.17
CC(C)(C)c1nnc2n1C(C(=O)N1CCOCC1)CC2 (centres undefined) | 1.52

SMILES | cytotoxicity at 10 µM [%]
Cc1cc(CN2CCN(Cc3ccccc3F)CC2)no1 | 4.51
CC(Cc1ccco1)NS(=O)(=O)N1CCCCCC1 (centres undefined) | 2.29
Cn1nc(C(=O)NC2(c3ccccc3)CCC2)ccc1=O | 1.42
COc1ccc(F)cc1CN(CC(N)=O)C(C)C | -1.68
CCC1CN(CCNS(C)(=O)=O)c2ccccc2O1 (centres undefined) | -2.67
CCc1ocnc1C(=O)N1CCC2(CC1)OCC(C)O2 (centres undefined) | 4.44
CNC(=O)c1cc(NC(=O)NC(C)CCc2cccn2C)ccc1F (centres undefined) | -2.01
CCCC(=O)N1CCC2(CC1)OCCO2 | 5.22
OC(CNCCn1cccn1)COc1ccc(Br)cc1 (centres undefined) | -8.03
CS(=O)(=O)CCOc1nc(-c2ccccc2Cl)no1 | -11.2
CN(Cc1ccncc1)C(=O)NC1CCS(=O)(=O)C1 (centres undefined) | -2.94
Cc1nc(CNC(=O)Nc2cc(C(F)(F)F)c[nH]c2=O)cs1 | 0.868
COCc1csc(NC(=O)NCc2ccccn2)n1 | 11.3
CN(C)C(=O)C1CCCN1CCCNC(=O)Cc1ccccc1F (centres undefined) | 0.646
Cc1ncc2c(n1)CCN(C(C(N)=O)c1ccccc1)C2 (centres undefined) | -2.62
CCN(CC)C(=O)Cc1csc(C(C)C)n1 | -1.55
CC(C)(C)n1nc(C2CC2)cc1C(=O)NCC1(C(N)=O)CCOCC1 | -11.1
CC(C)c1ccc(C(=O)O)cc1S(=O)(=O)Nc1ccc(=O)n(C)c1 | -13.1
CC(C)c1nn(C)c(N(C)C)c1CNC1CCCCNC1=O (centres undefined) | 2.91
CC(C)(CNc1c(C#N)cnc2ccc(Cl)cc12)C(N)=O | 9.19
CN(C)C(CNC(=O)c1[nH]nc(C2CC2)c1Br)C1CC1 (centres undefined) | -4.14
CC(c1nc(C(C)(C)C)no1)S(=O)(=O)CC(=O)N1CCCC1 (centres undefined) | -2.21
COc1ccccc1C(C)CNC(=O)c1[nH]ncc1Br (centres undefined) | 18.1

SMILES | cytotoxicity at 10 µM [%]
CC(=O)NCC1CCCN(C(=O)Cc2c(C)noc2C)C1 (centres undefined) | 17.4
CCc1nc2n(n1)CCCC2NC(=O)Nc1ccc(F)cc1C#N (centres undefined) | -0.802
Cc1cc(Br)ccc1NCc1ccc(C(=O)N(C)C)[nH]1 | 5.68
Cc1cc(NC(=O)CCc2ccsc2)n(C)n1 | 17.8
COc1ccc(NC(=O)CNc2ccc(Br)cc2F)cc1 | 0.795
CC(O)CN1CCN(C(=O)c2cc3ccccc3c(=O)[nH]2)CC1 (centres undefined) | -2.64
Cn1cc(-c2cnc(-c3ccnn3C)nc2)cc1C(=O)N1CCCC1 | 4.55
Cc1nccc([C@H]2C[C@@H]3CCN(C(=O)c4c(C)noc4C)C[C@H]3O2)n1 | -83.3
O=C(NCCc1nccs1)C1CCCN(Cc2ccco2)C1 (centres undefined) | 1.5
Cc1nc2cc(CNC(=O)C3CC(=O)N(CCN(C)C)C3)ccc2n1C (centres undefined) | -4.31
Cc1ccccc1CN(CCN(C)C)Cc1ccc(C(=O)O)cc1 | -1.6
CC(C)[C@H]1COC(=O)N1Cc1noc(-c2ccccc2)n1 | 5.01
CN(CCc1cn[nH]c1)Cc1nc(Cc2cccc(F)c2)no1 | -1.53
CC(C)[C@@H]1CN(Cc2ccccc2C#N)C[C@H]1NC(=O)N(C)C | -12.3
O=C1CCC2(CCN(CCSc3ccccc3)CC2)CN1CCCO | 2.09
CN(C)CCNc1cc(-c2ncccn2)c2cc[nH]c2n1 | 6.39
O=C(CC1=CSC2=NCCCN12)N1CCCCCC1c1ccco1 (centres undefined) | 10
CC(c1ccc2c(c1)OCCO2)N(C)C(=O)c1ccnnc1 (centres undefined) | 0.94
CCNc1ncc(C(=O)NCCc2ccc(C)c(C)c2)cn1 | -5.1
CCC/C=C/c1ccc(CN2CCCC2)cn1 | -16.1
Cc1ccc([C@@H]2CN(C(=O)c3ccoc3C)C[C@H]2NC(=O)C2CC2)cc1 | 4.22
COC(=O)C(CO)NC(=O)c1cn(Cc2ccccc2F)nn1 (centres undefined) | -1.14
CCC(C(=O)NC1CCCCC1)n1ccc2ncccc2c1=O (centres undefined) | 2.17

SMILES | cytotoxicity at 10 µM [%]
O=C(NCCc1c[nH]cn1)C1CCCN(C2CCOCC2)C1 (centres undefined) | 1.58
COCc1ccc(C(=O)N2CCC(Oc3ccccc3OC)CC2)s1 | 5.79
Cc1nc2c(c(NC3CCN(Cc4ccccc4)CC3)n1)CCNCC2 | -6.74
COCCC(=O)N1CCCC(CCC(=O)NCc2ccccc2F)C1 (centres undefined) | 11
CNc1ncccc1C(=O)N1CCCC2(C1)C(=O)N(C)c1ccccc12 (centres undefined) | -5.27
Cc1cc(=O)c(C(=O)N2CCCCC2c2ccc(F)cc2)c[nH]1 (centres undefined) | 3.71
COc1ccc(OC2CCN(C(=O)CCc3n[nH]c(C)n3)CC2)cc1 | 4.66
CCc1nc2ccccc2n1C(CC)C(=O)N(C)CCc1noc(C)n1 (centres undefined) | 3.02
COc1ccc(Oc2nccc3occc23)cc1CN1CCCC1 | -24.6
Cc1noc(C)c1CN(C)C(=O)c1n[nH]c(N)c1-c1ccccc1 | -7.46
Cn1ncc2c(N3CCC3)nc(-c3ccncc3)nc21 | 11.8
O=C(c1ccc(CNC2CCSC2)cc1)N1CCCC1 (centres undefined) | -4.05
CN(C)c1ccc(CC(=O)N[C@@H]2CCNC[C@H]2O)cc1 | -7.82
CNc1ccc(CC2CCCN(C(=O)c3cncnc3C)C2)nn1 (centres undefined) | 5.99
CCNc1cc2c(nn1)CCN(C(=O)c1cccc3c1OCO3)C2 | -9.88
Cc1cnn(CCC(=O)N2CCCC(c3noc(C)n3)C2)c1 (centres undefined) | -3.98
CN(Cc1ccco1)C(=O)CN1CCCC1Cn1cncn1 (centres undefined) | -24.1
CCN(CC)Cc1ccc(C(=O)N2CCCC2Cn2cc(C)cn2)o1 (centres undefined) | -11.4
Cc1nc2cc(=O)[nH]n2c(C)c1CC(=O)NCCCc1ccccc1 | -7.33
CNS(=O)(=O)c1cccc(CNC(=O)c2cc(C)no2)c1 | -10.3
Cc1ccc(C(=O)NC2CCN(C(=O)NCc3ccccn3)CC2)o1 | -12.2
Cc1cnn(CC2CCCN2C(=O)c2n[nH]c(=O)c3ccccc23)c1 (centres undefined) | -21.9
CCn1c(C)nnc1CN(C)C1CCN(CC2CCC2)C1 (centres undefined) | -11.5

SMILES | cytotoxicity at 10 µM [%]
Cc1nc(C)n(CC2CCCN(CCC(=O)NC3CCCCC3)C2)n1 (centres undefined) | -3.39
O=C(c1sccc1C1CC1)N1CCCN(Cc2cscn2)CC1 | -14.7
CCc1nc(CN2CCOC(CN(C)c3cccnn3)C2)cs1 (centres undefined) | 5.35
O=C(c1cccc2ncccc12)N1CCCN(c2cccnn2)CC1 | -2.08
O=C(c1cccnc1O)N1CCCN(c2cccnn2)CC1 | 6.82
CN(Cc1nnc(C2CC2)o1)CC1CCCN1c1cccnn1 (centres undefined) | -6.54
COc1ccc(CCN2CCC(N3CCN(C)C3=O)CC2)cc1 | -6.64
O=C(NCCCn1ccnc1)N1CCCC1c1cccs1 (centres undefined) | -8.31
CCn1ccnc1CN1CCN(CC(=O)NC(=O)NC2CC2)CC1 | -3.3
CCSc1nnc([C@@H](N)CC(C)C)o1 | -2.39
CN1C(=O)C2(CCN(Cc3cccnc3)CC2)c2cccc(F)c21 | 6.77
O=C(c1ccoc1)N1C[C@@H]2OCCN(c3ncccn3)[C@@H]2C1 | 5.09
Cc1cncc(C(=O)N2CCC3(CC2)NC(=O)CC3c2ccccc2)c1 (centres undefined) | -78.1
O=C(O)CN1CCC(F)(F)C2(CCN(c3ccccn3)C2)C1 (centres undefined) | 1.78
Cn1cc2c(n1)C(CNCC1CCOCC1)OCC2 (centres undefined) | 6.86
CS(=O)(=O)NCc1cn2c(n1)CN(Cc1ccoc1)CC2 | 7.92
Cc1ccc(C(CNCc2c[nH]nc2C)N(C)C)cc1 (centres undefined) | 8.42
CN1CC2(CCN(CC3CC3)CC2)COc2ccccc2S1(=O)=O | -0.697
CS(=O)(=O)NC[C@@H]1OC[C@H]2CN(Cc3ccsc3)CC[C@H]21 | 14.3
c1ccc(CN2CCC3(CC2)CCN(Cc2cccs2)C3)nc1 | 4.17
CCCOc1ccc(C(=O)N2CC[C@@H]3CC[C@H](C2)N3)cc1Cl | -6.94
O[C@@H]1CC(CNCc2cccc(Cl)c2)(COc2cnccn2)C[C@@H]1O (some centres undefined) | -3.58

Reference: ChEMBL document CHEMBL4513216, “Probing the Open Global Health Chemical Diversity Library for Multistage-Active Starting Points for Next-Generation Antimalarials” (ACS Infect Dis, 2020)
